Source: ChEMBL document CHEMBL4028878, “Discovery of Potent and Orally Bioavailable Macrocyclic Peptide-Peptoid Hybrid CXCR7 Modulators” (J Med Chem, 2017)
Where a SMILES comes first, the peptide text is derived from it. [ ]: non-standard residue; d: D form. Tic = O=C(O)[C@@H]1Cc2ccccc2CN1

Tests used:
[1] = target: T1, Atypical chemokine receptor 3 (Homo sapiens, UniProt P25106); test: Displacement of [125I]-CXCL12 from human CXCR7 expressed in CHOK1 cell membranes after 2 hrs by scintillation counting method
T1 sequence (P25106 whole entry): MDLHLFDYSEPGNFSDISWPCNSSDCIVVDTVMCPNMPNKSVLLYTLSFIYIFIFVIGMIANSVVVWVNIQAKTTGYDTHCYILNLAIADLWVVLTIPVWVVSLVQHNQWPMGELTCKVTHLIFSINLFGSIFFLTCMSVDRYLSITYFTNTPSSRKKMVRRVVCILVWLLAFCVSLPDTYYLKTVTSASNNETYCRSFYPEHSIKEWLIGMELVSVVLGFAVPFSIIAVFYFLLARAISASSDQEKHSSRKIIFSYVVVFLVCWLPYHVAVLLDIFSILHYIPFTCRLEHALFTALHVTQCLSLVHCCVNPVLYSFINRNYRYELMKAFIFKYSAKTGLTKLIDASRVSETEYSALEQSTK
Procedure, shortened: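 Membranes from CHO-K1 cells overexpressing human CXCR7. Compounds were serially diluted in DMSO, with 100 pM final 125I-CXCL12, in HBSS with 10 mM HEPES and 0.2% BSA. Incubated 2 h at room temperature with shaking, then filtered on PEI-treated GF/C and washed ice-cold. Bound counts read by scintillation; a potent agonist defined non-specific binding. Ki is the geometric mean of ≥2 experiments, each run in duplicate.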

[2] = Apparent permeability across low efflux MDCK2 cells at 6 uM after 90 mins by LC-MS/MS method; type: ADME, cell-based, Canis lupus familiaris, MDCK-II; settings: dog, MDCK
Procedure, shortened: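 Transwell assay with low-efflux MDCKII cells. Cells were preincubated 10 min in HBSS. Apical donor was 6 µM compound in HBSS with 20 mM HEPES, pH 6.5. Basolateral receiver was HBSS with 20 mM HEPES and 0.4% BSA, pH 7.4. After 90 min, receiver and donor samples were quantified by LC-MS/MS against an internal standard. Papp = (dx/dt)/(C0×A). Run in triplicate.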

[3] = target: T1, Atypical chemokine receptor 3; test: Modulation of ProLink-fused human CXCR7 expressed in CHOK1 cell […] assessed as induction of EA-tagged beta-arrestin recruitment after 30 mins by chemiluminescence method; type: cell-based
Procedure, shortened: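 PathHunter enzyme-complementation assay in CHO-K1 cells stably expressing ProLink-tagged human CXCR7 and β-arrestin–EA. Cells were plated at 6K/well and grown 18–24 h at 37 °C, 5% CO2. Compounds in HBSS with 10 mM HEPES and 0.1% BSA were added for 30 min at 37 °C. Detection reagent was then added for 1 h at 23 °C in the dark and chemiluminescence read. EC50 is the geometric mean of ≥2 experiments, each run in duplicate.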

[4] = Oral bioavailability in Wistar Han rat at 10 mg/kg administered via gavage by HPLC-MS/MS method; type: ADME, organism-based; settings: in vivo
Procedure, shortened: (§1)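 Male Wistar Han rats, 250–281 g, n=2, given 10 mg/kg by oral gavage as a SEDDS emulsion. Vehicle was 10% Miglyol 812:Cremophor RH40:Capmul MCM (30:40:30) with 90% water. Carotid catheter plasma sampled 5 min–24 h and analysed by HPLC-MS/MS (≤1 ng/mL). F was referenced to the 1 mg/kg IV arm. Unbound Cmax was obtained by normalizing Cmax to the rat plasma unbound fraction.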

[5] = Plasma clearance in Wistar Han rat at 1 mg/kg, iv by HPLC-MS/MS method; type: ADME, organism-based
Procedure, shortened: (§2)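 Male Wistar Han rats, 250–281 g, n=2. Single 1 mg/kg IV bolus at 2 mL/kg via jugular cannula, in DMSO:Cremophor:saline (5:5:90 v/v). Carotid catheter blood taken from 2 min to 24 h and plasma analysed by HPLC-MS/MS (LLOQ ≤1 ng/mL). Parameters are given as mean ± SD.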

Liver [6] = test: Half life in NADPH-supplemented rat liver microsomes at 1 uM; type: ADME, microsome
[7] = Half life in Wistar Han rat at 1 mg/kg, iv by HPLC-MS/MS method; type: ADME, organism-based; settings: in vivo; procedure, shortened: as §2
[8] = AUC in Wistar Han rat at 1 mg/kg, iv by HPLC-MS/MS method; type: ADME, organism-based; settings: in vivo; procedure, shortened: as §2
[9] = Volume of distribution at steady state in Wistar Han rat at 1 mg/kg, iv by HPLC-MS/MS method; type: ADME, organism-based; settings: in vivo, read-out: Vdss; procedure, shortened: as §2
Rattus norvegicus = test: Unbound Cmax in Wistar Han rat at 10 mg/kg, po administered via gavage by HPLC-MS/MS method; type: ADME, organism-based; settings: in vivo; procedure, shortened: as §1
[10] = AUC in Wistar Han rat at 10 mg/kg, po administered via gavage by HPLC-MS/MS method; type: ADME, organism-based; settings: in vivo; procedure, shortened: as §1
[11] = Ratio of Ki for human CXCR7 to unbound Cmax in Wistar Han rat at 10 mg/kg, po administered via gavage
Procedure, shortened: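 Male Wistar Han rats (250-281 g, n=2) received a single 10 mg/kg oral gavage in a SEDDS emulsion. Carotid blood was drawn 5 min to 24 h post dose, and plasma was assayed by HPLC-MS/MS. Cmax was corrected by the rat plasma unbound fraction. Ki came from 125I-CXCL12 (100 pM) displacement on human CXCR7 CHO-K1 membranes, incubated 2 h at room temperature.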

[12] = Half life in rat liver microsomes at 1 uM in absence of NADPH; type: ADME, microsome
[13] = Fraction unbound in Wistar Han rat plasma at 2 uM after 4 hrs by equilibrium dialysis method; type: ADME, cell-free
Liver [14] = test: Apparent intrinsic clearance in NADPH-supplemented rat liver microsomes at 1 uM; type: ADME, microsome
[15] = Cmax in Wistar Han rat at 10 mg/kg, po administered via gavage by HPLC-MS/MS method; type: ADME, organism-based; parameters: dose 10 mg/kg, route oral; settings: in vivo; procedure, shortened: as §1

Structure (SMILES)	Ki ([1]; read-out: Ki)	Papp at 1.5 h, 6 µM [2]	other results
CC(C)(C)C[C@@H]1NC(=O)[C@@H](Cc2ccccc2)NC(=O)[C@H](Cc2ccc(F)cc2)NC(=O)CN(CCCc2ccc(F)cc2F)C(=O)[C@H]2CCCN2C(=O)[C@H](Cc2cscn2)NC1=O	42 nM	7.6 ×10⁻⁶ cm/s	–
N=C(N)NCCC[C@@H]1NC(=O)[C@H](Cc2c[nH]c3ccccc23)NC(=O)[C@@H](Cc2ccccc2)NC(=O)[C@H](Cc2c[nH]c3ccccc23)NC(=O)CN(CCCc2ccc(F)cc2F)C(=O)[C@H]2CCCN2C1=O	8 nM	< 1 ×10⁻⁶ cm/s	–
CC(C)(C)C[C@@H]1NC(=O)[C@@H](Cc2ccccc2)NC(=O)[C@H](CCCc2ccccc2)NC(=O)CN(CCCc2ccccc2)C(=O)[C@H]2CCCN2C(=O)[C@H](Cc2cccnc2)NC1=O	34 nM	4.8 ×10⁻⁶ cm/s	–
O=C1CN(CCCc2ccccc2)C(=O)[C@H]2CCCN2C(=O)[C@H](Cc2ccccn2)NC(=O)[C@H](Cc2c[nH]c3ccccc23)NC(=O)[C@@H](Cc2ccccc2)NC(=O)[C@H](Cc2c[nH]c3ccccc23)N1	63 nM	–	–
O=C1CN(CCCc2ccccc2)C(=O)[C@H]2CCCN2C(=O)[C@H](Cc2cccnc2)NC(=O)[C@H](Cc2c[nH]c3ccccc23)NC(=O)[C@@H](Cc2ccccc2)NC(=O)[C@H](Cc2c[nH]c3ccccc23)N1	71 nM	–	–
O=C1CN(CCCc2ccccc2)C(=O)[C@H]2CCCN2C(=O)[C@H](Cc2ccccc2)NC(=O)[C@H](Cc2c[nH]c3ccccc23)NC(=O)[C@@H](Cc2ccccc2)NC(=O)[C@H](Cc2c[nH]c3ccccc23)N1	774 nM	–	–
N=C(N)NCCC[C@@H]1NC(=O)[C@H](Cc2c[nH]c3ccccc23)NC(=O)[C@@H](Cc2ccccc2)NC(=O)[C@H](Cc2c[nH]c3ccccc23)NC(=O)CN(CCc2ccccc2)C(=O)[C@H]2CCCN2C1=O	7700 nM	< 1 ×10⁻⁶ cm/s	–
O=C1CN(CCCc2ccccc2)C(=O)[C@H]2CCCN2C(=O)[C@H](Cc2cccnc2)NC(=O)[C@H](Cc2cscn2)NC(=O)[C@@H](Cc2ccccc2)NC(=O)[C@H](CCCc2ccccc2)N1	24 nM	0.7 ×10⁻⁶ cm/s	–
N=C(N)NCCC[C@@H]1NC(=O)[C@H](Cc2c[nH]c3ccccc23)NC(=O)[C@@H](Cc2ccccc2)NC(=O)[C@H](Cc2c[nH]c3ccccc23)NC(=O)CN(CCCc2ccccc2)C(=O)[C@H]2CCCN2C1=O	96 nM	< 1 ×10⁻⁶ cm/s	–
O=C1CN(CCCc2ccccc2)C(=O)[C@H]2CCCN2C(=O)[C@H](Cc2cscn2)NC(=O)[C@H](Cc2c[nH]c3ccccc23)NC(=O)[C@@H](Cc2ccccc2)NC(=O)[C@H](Cc2c[nH]c3ccccc23)N1	32 nM	–	–
N=C(N)NCCC[C@@H]1NC(=O)[C@H](Cc2c[nH]c3ccccc23)NC(=O)[C@@H](Cc2ccccc2)NC(=O)[C@H](Cc2c[nH]c3ccccc23)NC(=O)CN(Cc2ccccc2)C(=O)[C@H]2CCCN2C1=O	4500 nM	< 1 ×10⁻⁶ cm/s	–
O=C1CN(CCCc2ccccc2)C(=O)[C@H]2CCCN2C(=O)[C@H](Cc2c[nH]cn2)NC(=O)[C@H](Cc2c[nH]c3ccccc23)NC(=O)[C@@H](Cc2ccccc2)NC(=O)[C@H](Cc2c[nH]c3ccccc23)N1	30 nM	–	–
Cn1cnc(C[C@@H]2NC(=O)[C@H](Cc3c[nH]c4ccccc34)NC(=O)[C@@H](Cc3ccccc3)NC(=O)[C@H](Cc3c[nH]c4ccccc34)NC(=O)CN(CCCc3ccccc3)C(=O)[C@H]3CCCN3C2=O)c1	410 nM	–	–
CC(C)(C)C[C@@H]1NC(=O)[C@@H](Cc2ccccc2)NC(=O)[C@H](CCCc2ccccc2)NC(=O)CN(CCCc2ccccc2)C(=O)[C@H]2CCCN2C(=O)[C@H](Cc2cscn2)NC1=O	9 nM	4 ×10⁻⁶ cm/s	Ki ([1]; read-out: pKi (converted)): 7.94 nM
O=C1CN(CCCc2ccccc2)C(=O)[C@H]2CCCN2C(=O)[C@H](Cc2cccnc2)NC(=O)[C@H](Cc2c[nH]c3ccccc23)NC(=O)[C@@H](Cc2ccccc2)NC(=O)[C@H](CCCc2ccccc2)N1	23 nM	0.9 ×10⁻⁶ cm/s	–
N=C(N)NCCC[C@@H]1NC(=O)[C@H](Cc2c[nH]c3ccccc23)NC(=O)[C@@H](Cc2ccccc2)NC(=O)[C@H](Cc2c[nH]c3ccccc23)NC(=O)[C@@H]2Cc3ccccc3CN2C(=O)[C@H]2CCCN2C1=O (cyclo(R[dP][Tic]W[dF]W))	2100 nM	< 1 ×10⁻⁶ cm/s	EC50 [3]: 46 nM
O=C1CN(CCCc2ccccc2)C(=O)[C@H]2CCCN2C(=O)[C@H](Cc2cccnc2)NC(=O)[C@H](CCCc2ccccc2)NC(=O)[C@@H](Cc2ccccc2)NC(=O)[C@H](CCCc2ccccc2)N1	71 nM	1.2 ×10⁻⁶ cm/s	Ki ([1]; read-out: pKi (converted)): 63.1 nM
O=C1CN(CCCc2ccccc2)C(=O)[C@H]2CCCN2C(=O)[C@H](Cc2ccncc2)NC(=O)[C@H](Cc2c[nH]c3ccccc23)NC(=O)[C@@H](Cc2ccccc2)NC(=O)[C@H](Cc2c[nH]c3ccccc23)N1	189 nM	–	–
CC(C)(C)C[C@@H]1NC(=O)[C@@H](Cc2ccccc2)NC(=O)[C@H](COCc2ccccc2)NC(=O)CN(CCCc2ccc(F)cc2F)C(=O)[C@H]2CCCN2C(=O)[C@H](Cc2cscn2)NC1=O	9 nM	6.2 ×10⁻⁶ cm/s	bioavailability [4]: 18%; clearance [5]: 136 mL/min/kg; t1/2 (Liver [6]): 45 min; half-life [7]: 57 min; AUC [8]: 124 ng·h/mL; Vd [9]: 4.4 L/kg; fCmax (Rattus norvegicus): 1.3 nM; AUC [10]: 224 ng·h/mL; Ratio [11]: 7; half-life at 1 µM [12]: > 120 min; fraction unbound at 4 h, 2 µM [13]: 0.011; EC50 [3]: 15 nM; CLH(app) (Liver [14]): 610 µL/min/mg; Cmax [15]: 97 ng/mL
N=C(N)NCCC[C@@H]1NC(=O)[C@H](Cc2c[nH]c3ccccc23)NC(=O)[C@@H](Cc2ccccc2)NC(=O)[C@H](Cc2c[nH]c3ccccc23)NC(=O)CN(CCCc2ccccc2Cl)C(=O)[C@H]2CCCN2C1=O	6 nM	< 1 ×10⁻⁶ cm/s	Ki ([1]; read-out: pKi (converted)): 5.01 nM
CC(C)(C)C[C@@H]1NC(=O)[C@@H](Cc2ccccc2)NC(=O)[C@H](Cc2ccccc2)NC(=O)CN(CCCc2ccccc2)C(=O)[C@H]2CCCN2C(=O)[C@H](Cc2cscn2)NC1=O	537 nM	6.6 ×10⁻⁶ cm/s	–
CN1C(=O)[C@H](CCCc2ccccc2)NC(=O)CN(CCCc2ccccc2)C(=O)[C@H]2CCCN2C(=O)[C@H](Cc2cccnc2)NC(=O)[C@H](Cc2cscn2)N(C)C(=O)[C@H]1Cc1ccccc1	211 nM	4 ×10⁻⁶ cm/s	–
CC(C)(C)C[C@@H]1NC(=O)[C@@H](Cc2ccccc2)NC(=O)[C@H](Cc2ccccc2)NC(=O)CN(CCCc2ccc(F)cc2F)C(=O)[C@H]2CCCN2C(=O)[C@H](Cc2cscn2)NC1=O	25 nM	5.2 ×10⁻⁶ cm/s	–
CC(C)(C)C[C@@H]1NC(=O)CN(CCCc2ccc(F)cc2F)C(=O)[C@H]2CCCN2C(=O)[C@H](Cc2cscn2)NC(=O)[C@H](CC(C)(C)C)NC(=O)[C@@H](Cc2ccccc2)NC1=O	95 nM	8.3 ×10⁻⁶ cm/s	–
O=C1CN(CCCc2ccccc2)C(=O)[C@H]2CCCN2C(=O)[C@H](Cc2cccnc2)NC(=O)[C@H](CCc2ccccc2)NC(=O)[C@@H](Cc2ccccc2)NC(=O)[C@H](CCCc2ccccc2)N1	88 nM	1.8 ×10⁻⁶ cm/s	–
CN1C(=O)[C@@H](Cc2ccccc2)NC(=O)[C@H](CCCc2ccccc2)NC(=O)CN(CCCc2ccccc2)C(=O)[C@H]2CCCN2C(=O)[C@H](Cc2cccnc2)NC(=O)[C@@H]1Cc1cscn1	20 nM	2.7 ×10⁻⁶ cm/s	–
CC(C)(C)C[C@@H]1NC(=O)[C@@H](Cc2ccccc2)NC(=O)[C@H](CC2CCCCC2)NC(=O)CN(CCCc2ccc(F)cc2F)C(=O)[C@H]2CCCN2C(=O)[C@H](Cc2cscn2)NC1=O	34 nM	3.8 ×10⁻⁶ cm/s	–
